Experimental data published in the EternaBench riboswitch data.

System: MS2 coat protein
Assay: apparent Kd, MS2 coat protein; higher = weaker binding; RNA-MaP array; FMN 200 µM where present
Procedure, shortened: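 Green signal from SNAP-549-labelled MS2 coat protein was normalised to red-channel RNA signal and to the median Fmax of control clusters. The protein was titrated from 0.7 or 1.5 nM, doubling to 3 µM, without and then with constant ligand, over designs transcribed by stalled E. coli RNA polymerase on Illumina sequencing-chip clusters, in 100 mM Tris-HCl pH 7.5, 80 mM KCl, 4 mM MgCl2, BSA, DTT, yeast tRNA and Tween-20. The apparent Kd is the median of filtered per-cluster binding-curve fits.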

[1] = designed as: OFF switch for flavin mononucleotide, no ligand
[2] = ligand present: flavin mononucleotide, designed as: OFF switch for flavin mononucleotide
[3] = designed as: ON switch for flavin mononucleotide, no ligand
[4] = ligand present: flavin mononucleotide, designed as: ON switch for flavin mononucleotide

## GUUAAGGUAGGAUAUACGAUAAUAUAGGGUAGAAUUAUAACACAUGAGGAUCACCCAUGUAGAAGGACCAAUUG
[1]
  apparent Kd: 31.2 nM
[2]
  apparent Kd: 39.5 nM

## GUUAAGUGAGGAUAUGGUGAGUAGUGCCUGAGCGCUGCUCACCAGAAGGCACAUGAGGAUCACCCAUGUAUAGC
[1]
  apparent Kd: 15.7 nM
[2]
  apparent Kd: 28 nM

## GUUAAUUAGUGAGGAUAUACAGUAUUUAAUACUGUAGAAGGCACAAUCCUCAAGACAUGAGGAUCACCCAUGUGAUAAUAAGCU
[1]
  apparent Kd: 35.4 nM
[2]
  apparent Kd: 139 nM

## GUUAAUUAGUGAGGAUAUACAUAAUUUAAUACUGUAGAAGGCACAAUCCUCAAGACAUGAGGAUCACCCAUGUGAUAAUAAGCU
[1]
  apparent Kd: 34.9 nM
[2]
  apparent Kd: 174 nM

## GUUAGCGCAGGAUAUACAUGAGGAUCACCCAUGUCCUCAUGCGUUAAAGAGGUGAUCCGUAGAAGGGUGUAAAC
[1]
  apparent Kd: 180 nM
[2]
  apparent Kd: 250 nM

## GUUAUGUGAGGAUAUAUGUAGGAAACUACAUUAAGGGUAUCACAUGAGGAUCACCCAUGUAGAAGGCGCGUAGC
[1]
  apparent Kd: 298 nM
[2]
  apparent Kd: 349 nM

## GUUCCACAUGAGGAUCACCCAUGUGAGGAUAUGGAUUCGCUGGCCGUAGCCAGUGGAUCCAGAAGGCGCGUGAU
[1]
  apparent Kd: 77.4 nM
[2]
  apparent Kd: 96.6 nM

## GUUGAGUGAGAGAAGGCCAGUUGGGAAAAUGAUCGACAGUGUACAGCGUGGAGGAUAUCUCAACAUGAGGAUCACCCAUGUAUA
[3]
  apparent Kd: 186 nM
[4]
  apparent Kd: 12.3 nM

## GUUGGCGUAGAAGGAUAUUGGUGAUGCGUCUUGUACAUGAGGAUCACCCAUGUCACUCUGCACGCCGAGAAGGUCUGCAAAUGG
[3]
  apparent Kd: 110 nM
[4]
  apparent Kd: 87.6 nM

## GUUGGUGUAGAAGGAUAUUGGUGAGGCGUCUUGUACAUGAGGAUCACCCAUGUCAUUCUGCACGCCGAGAAGGUCUGCAAUUGG
[3]
  apparent Kd: 67.9 nM
[4]
  apparent Kd: 57 nM

## GUUUACGUGGAAGGAUAUACAUUUGACAUCCUGAUGCGCGCAAUACCCACAUGAGGAUCACCCAUGUAGAAGGUCUGCGAAAGA
[1]
  apparent Kd: 14.7 nM
[2]
  apparent Kd: 18.4 nM

## GUUUCCACAGGAAGGAACACUCGGAGAAGGGCACAUGAGGAUCACCCAUGUGCGGCUCGUCACGUGCAGGAUAUUCGAUAUAGA
[1]
  apparent Kd: 7.2 nM
[2]
  apparent Kd: 17.5 nM

## GUUUCGGGAGGAUAUGCGUGGAUUAUUUUCGUAUGUUGUUUACAUGAGGAUCACCCAUGUAGAAGGUCUGGAGC
[1]
  apparent Kd: 42.8 nM
[2]
  apparent Kd: 228 nM

## GUUUUCGCAUGAGGAUAUGCUCGCAUUUCAAGAGCAGAAGGUAUGUCUAUAGACAUGAGGAUCACCCAUGUAUUUAACUUUGAA
[3]
  apparent Kd: 232 nM
[4]
  apparent Kd: 44.5 nM

## GUUUUUUUUAGUUCAUACUAUAUGAUAGAAGGUGAAAUAUAGACAUGAGGAUCACCCAUGUAAUUCAAGGAUAUGUAGUUACUC
[3]
  apparent Kd: 35.1 nM
[4]
  apparent Kd: 24.3 nM

## UAAAACCUAGGAUAUACAUGAGGAUCACCCAUGUUCGAAGGAGCCCAAGUGACUUCUAGUAGAAGGAGGGCGAA
[1]
  apparent Kd: 18.8 nM
[2]
  apparent Kd: 23 nM

## UAAAAGACUAGUAUGGUAACCUUCACAUGAGGAUCACCCAUGUAGGAUAUGAGCAGAAAAUCUGCUCAGAAGGACAUGCUAGUC
[1]
  apparent Kd: 3.73 nM
[2]
  apparent Kd: 4.25 nM

## UAAAAUUUAUGAUAUUAUGACAGUAGAAGGCUAUACAUGUUGAUACAUGAGGAUCACCCAUGUAUAGAGGAUAUAUACAUUUAU
[1]
  apparent Kd: 845 nM
[2]
  apparent Kd: 832 nM

## UAAACGUUCUAGAAGGUGCAUUUGUUAAACAAGCAAGGAUAUAGACAUGAGGAUCACCCAUGUCUAUUAGACAUCGGCCUACUU
[1]
  apparent Kd: 5.75 nM
[2]
  apparent Kd: 5.39 nM

## UAAAUCUUGUAAGGAUAUACACGAGAUUCAAGUGUAGAAGGUACUUACAUGAGGAUCACCCAUGUAUACAUGGAUAAUAGAUAU
[3]
  apparent Kd: 211 nM
[4]
  apparent Kd: 64.5 nM

## UAAAUUUUGUAAGGAUAUACACGAGAUUCAAGUGUAGAAGGUACUUACAUGAGGAUCACCCAUGUAUACAUGGAUAAUAGAUAU
[3]
  apparent Kd: 436 nM
[4]
  apparent Kd: 141 nM

## UAACGACACGCAGGAUAUCUAACAUGAGGAUCACCCAUGUCAGAUGACAGGGUCGCUUUACUGGCAGAGAAGGGCGAUCGAUAC
[1]
  apparent Kd: 7.44 nM
[2]
  apparent Kd: 11.2 nM

## UAAGUACGAGGAUAUACAUAGAUACAGAUACAUGUAGACGUACAUGAGGAUCACCCAUGUAGAAGGCGUAUAUA
[1]
  apparent Kd: 67.9 nM
[2]
  apparent Kd: 239 nM

## UAAGUCGGAAGAUAAUAAUGAAUACAUGAGGAUCACCCAUGUAAGGAUAUGCAGUGGAAUACACUGCAGAAGGUACAUACCGAC
[1]
  apparent Kd: 16.1 nM
[2]
  apparent Kd: 21.4 nM

## UAAUAGUGUGUUAGGAUAUGCUGGUCGAAAGAUCAGCAGAAGGAACAUGAGGAUCACCCAUGUAGAGUAUUUUA
[1]
  apparent Kd: 21.3 nM
[2]
  apparent Kd: 62.4 nM

## UAAUCUCAGAUAGGAUAUAUAGGAUGAUUUAAGACCGAACAUGAGGAUCACCCAUGUGAUUAUUCGUAGAAGGAUCAAUGACCC
[3]
  apparent Kd: 122 nM
[4]
  apparent Kd: 114 nM

## UAAUGAGAGCAGGAUAUCUUAUAAAUGUAUGAAAGAGAAGGGCUCACAUGAGGAUCACCCAUGUGGUCCUAGAU
[1]
  apparent Kd: 34 nM
[2]
  apparent Kd: 163 nM

## UAAUGAUAAGCAGGAUAUACUACACAUGAGGAUCACCCAUGUGUGUGAUCCACUCUCGUAUGGUAGUAGAAGGGCUCAGAGUAC
[1]
  apparent Kd: 153 nM
[2]
  apparent Kd: 80.6 nM

## UAAUUGUGAGGAUAUUCGUAGUUCUCGGAGACGAGAAUUACGGAGAAGGCACAUGAGGAUCACCCAUGUUCCUU
[1]
  apparent Kd: 18.3 nM
[2]
  apparent Kd: 96.1 nM

## UAAUUUUGUCAAGGAUAUGUAAUAUAGAUUUGUAAACAUGAGGAUCACCCAUGUAUAUGGUGGGAACAGAAGGUGAAUGGAGAA
[1]
  apparent Kd: 196 nM
[2]
  apparent Kd: 171 nM

## UACAAUCUAUCUGAGGAUAUCAUGAAAAAAACAUGAGGAUCACCCAUGUGCAGGAAAACUGCAUAUGAGAAGGCAGAUAGAUUGC
[3]
  apparent Kd: 671 nM
[4]
  apparent Kd: 29.3 nM

## UACAAUCUAUCUGAGGAUAUCAUGAAAAAAACAUGAGGAUCACCCAUGUGCAGGAAAACUGCAUAUGAGAAGGCAGAUAGAUUGG
[3]
  apparent Kd: 736 nM
[4]
  apparent Kd: 28.9 nM

## UACAUUACUGAGAAGGGAUACAUAUAAUUUUAGUCAGGAUAUCGAUACAGUGCAGCAUGAGGACAUGAGGAUCACCCAUGUAUU
[3]
  apparent Kd: 24.4 nM
[4]
  apparent Kd: 19.5 nM

## UACCUGAGGCAAAGCUUUAGGUAUACAUGAGGAUCACCCAUGUAGGAUAUGGUAGGCCUUGCUUACCAGAAGGACAUGUUAAUU
[1]
  apparent Kd: 23.5 nM
[2]
  apparent Kd: 76.1 nM

## UACCUGAGGCAAAGCUUUAGGUAUACAUGAGGAUCACCCAUGUAGGAUAUGGUAGGCUUUGCUUACCAGAAGGACAUGUAAAUU
[1]
  apparent Kd: 20.5 nM
[2]
  apparent Kd: 67.8 nM

## UACCUGAGGCUUUGCUUUAGGCUUACAUGAGGAUCACCCAUGUAGGAUAUGGUAGGCAAAGCUUACCAGAAGGACAUGGAAAUU
[1]
  apparent Kd: 19 nM
[2]
  apparent Kd: 66.6 nM

## UACGCGUAGGAGAAGGGCCCACUAUAGGGUAAGUGCUGUUCUCACAUGAGGAUCACCCAUGUGCGGCAGGAUAUCCACGCGUGC
[1]
  apparent Kd: 11.6 nM
[2]
  apparent Kd: 66.7 nM

## UACGUUCUACGCGACAUGAGGAUCACCCAUGUUAGCCGAUCACAGGAUAUGUUGGAGCCGGUCGAACAGAAGGGUGAGUCUGCU
[3]
  apparent Kd: 38.8 nM
[4]
  apparent Kd: 38.9 nM

## UACUUGUCAGGAUAUCUUACAUUAACAUCGUAGUUACCGUUGGAGAAGGGACAUGAGGAUCACCCAUGUUUGGC
[1]
  apparent Kd: 32 nM
[2]
  apparent Kd: 54.9 nM

## UAGAAGUCAGGAUAUCCAGCUCGUCACUUGCGUGAUGAGUUGGAGAAGGGACAUGAGGAUCACCCAUGUAAAGC
[1]
  apparent Kd: 53.7 nM
[2]
  apparent Kd: 46.5 nM

## UAGAAGUCAGGAUAUCCAUGGCGGCACUUGCGUGGUGGCGUGGAGAAGGGACAUGAGGAUCACCCAUGUAAAGA
[1]
  apparent Kd: 54.4 nM
[2]
  apparent Kd: 42 nM

## UAGACCGAUGUUAGGAUAUCUGGUCGAGAAAGAAAAGAGAAGGAACAUGAGGAUCACCCAUGUACCCGGGUAAC
[1]
  apparent Kd: 15 nM
[2]
  apparent Kd: 19.2 nM

## UAGAUGGCUCAGGAUAUUUGCCAACUAACUCGCGAAGAAGGGAGCACAUGAGGAUCACCCAUGUGAUCGAACGG
[1]
  apparent Kd: 18.8 nM
[2]
  apparent Kd: 45.6 nM

## UAGCUCCAUGUGAGGAUAUAGACUCGGACCCGGGAUUAGAAGGUACAUGAGGAUCACCCAUGUAUCCAACUUGU
[1]
  apparent Kd: 15.3 nM
[2]
  apparent Kd: 16.6 nM

## UAGGACUACGUAGGAUAUGUAGGAUAUUCCUACAUGAGGAUCACCCAUGUUAGCAUGUAAGUAGGACAGAAGGACGUGGUAAAU
[3]
  apparent Kd: 695 nM
[4]
  apparent Kd: 79.9 nM

## UAGUAUAAGGGCAUUAAACAUGAGGAUCACCCAUGUACGAUAGAGGAUAUGCAUUUCAGUUUAGAGUAGAAGGUUAGAGAAUUU
[1]
  apparent Kd: 42.1 nM
[2]
  apparent Kd: 42.9 nM

## UAGUUUUAGCGAGGAUAUCGUAUGUUUAAUUUUUUAUAUUGUUUACAUGAGGAUCACCCAUGUUACGAGAAGGCGCAUGGGAUU
[3]
  apparent Kd: 388 nM
[4]
  apparent Kd: 100 nM

## UAUAAUACAUAGGAUAUCGAAUAAAUCAUUUAACGAGAAGGAUGAACAUGAGGAUCACCCAUGUGGUAUCAUGG
[1]
  apparent Kd: 263 nM
[2]
  apparent Kd: 241 nM

## UAUACUUACGAAGGAUAUGGUUACAUGAGGAUCACCCAUGUAUGUAUAUUGAUCUAGUAUUUUAACCAGAAGGUCGUGAGUAUA
[1]
  apparent Kd: 65.5 nM
[2]
  apparent Kd: 53.4 nM

## UAUAGGCUAGGAUAUACAACACUUGGUUCAGAUGUUUGAAGACAUGAGGAUCACCCAUGUAGAAGGAGCAUUCA
[1]
  apparent Kd: 33.5 nM
[2]
  apparent Kd: 76.3 nM

## UAUAUAAUUAAGAGCUGGAACUCAACAUGAGGAUCACCCAUGUAGGAUAUCAGCACGAUAAGUGCUGAGAAGGACUACCAGCUC
[1]
  apparent Kd: 18.2 nM
[2]
  apparent Kd: 20.4 nM

## UAUAUAAUUAAGAGCUGGCUCAAAACAUGAGGAUCACCCAUGUAGGAUAUCAGCACGAUAAGUGCUGAGAAGGACAUCCAGCUC
[1]
  apparent Kd: 16.9 nM
[2]
  apparent Kd: 24.5 nM

## UAUAUAUAAUAUAUUAACAUGAGGAUCACCCAUGUCGCUAGACAGGAUAUAUUUAAUAUUAUAAAGUAGAAGGGUCAUAUAAUU
[3]
  apparent Kd: 50.5 nM
[4]
  apparent Kd: 64.8 nM

## UAUAUAUAGUAAGGAUAUGUAAUCAUUUUAUAAACAGAAGGUACUGACAUGAGGAUCACCCAUGUUUUAGUGUGGGCAUGUAGA
[1]
  apparent Kd: 86.4 nM
[2]
  apparent Kd: 141 nM

## UAUAUAUAGUAAGGAUAUGUAUAUAUUUUAUAAACAGAAGGUACUGACAUGAGGAUCACCCAUGUUUUAGUGUGGGCAUGUAGA
[1]
  apparent Kd: 72.1 nM
[2]
  apparent Kd: 109 nM
